Consider five compounds from ChEMBL document CHEMBL1649438, “Activities of ceftobiprole and other cephalosporins against extracellular and intracellular (THP-1 macrophages and keratinocytes) forms of methicillin-susceptible and methicillin-resistant Staphylococcus aureus” (Antimicrob Agents Chemother, 2009).

SMILES strings stand for the structures. Converted amounts (≈) assume the structure as drawn.

The subject of experiment [1] is Staphylococcus aureus. In words: Antimicrobial activity against methicillin-susceptible Staphylococcus aureus ATCC 25923 infected in human keratinocytes assessed as change in bacterial count after 24 hrs. The format is functional, organism-based. The settings on record: ATCC 25923, 24 h. In a few lines: (§1)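 Primary human skin keratinocytes were grown in defined keratinocyte serum-free medium and infected with S. aureus to 1.5 × 10^6 to 3.0 × 10^6 CFU/mg cell protein. Cells were exposed 24 h to increasing extracellular concentrations. Response was the log10 CFU change from the postphagocytosis inoculum, fitted by a Hill equation with slope 1. Cs is the concentration giving CFU equal to the original inoculum, found by graphical interpolation.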

The test system of experiment [2] is Staphylococcus aureus. The experiment in a line: Ratio of MIC for beta-lactamase-negative methicillin-susceptible Staphylococcus aureus ATCC 25923 by microdilution method at pH 7.4 to ratio of MIC for beta-lactamase-negative methicillin-susceptible Staphylococcus aureus ATCC 25923 by microdilution method at pH 5.5. The format is functional. The method, boiled down: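 MICs were measured by broth microdilution, with the broth adjusted to pH 7.4 or pH 5.5 before inoculation. pH was confirmed at the end of the assay to within ±0.1 unit. The value is the fold decrease in MIC between pH 7.4 and pH 5.5.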
In general terms: Broth dilution looks for growth in wells or tubes with falling amounts of substance.

Experiment [3] has as its system Staphylococcus aureus. In words: Antimicrobial activity against methicillin-susceptible Staphylococcus aureus ATCC 25923 infected in human keratinocytes assessed as bacterial count per mg of cell protein at low extracellular compound concentration after 24 hrs. The class given is functional. In a few lines:
as §1

For experiment [4], the system named is Staphylococcus aureus. The experiment in a line: Antimicrobial activity against methicillin-susceptible Staphylococcus aureus ATCC 25923 infected in human keratinocytes assessed as bacterial count per mg of cell protein at high extracellular compound concentration after 24 hrs. The format is functional. The method, boiled down: as §1
Experiment [5] deals with Staphylococcus aureus. In words: Bacteriostatic activity against methicillin-susceptible Staphylococcus aureus ATCC 25923 infected in human keratinocytes assessed as change in bacterial count after 24 hrs. The class given is functional. In a few lines: as §1
Experiment [6] deals with Staphylococcus aureus. The experiment in a line: Ratio of MIC for hospital-acquired methicillin-resistant Staphylococcus aureus ATCC 33591 by microdilution method at pH 7.4 to ratio of MIC for hospital-acquired methicillin-resistant Staphylococcus aureus ATCC 33591 by microdilution method at pH 5.5. The format is functional. In a few lines: (§2)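 MICs were determined by broth microdilution at pH 7.4 and pH 5.5. Broth was adjusted before inoculation, and pH was confirmed maintained (±0.1 unit) at the end.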

Experiment [7] deals with Staphylococcus aureus. In words: Bacteriostatic activity against methicillin-resistant Staphylococcus aureus ATCC 33591 infected in human keratinocytes assessed as change in bacterial count after 24 hrs. The class given is functional. The method, boiled down:
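Primary human skin keratinocytes were grown in defined keratinocyte serum-free medium, infected, then incubated 24 h with increasing extracellular drug concentrations. Response was the change in log10 CFU/mg cell protein versus the post-phagocytosis inoculum, fitted to a Hill equation with slope factor 1. Static concentration (mg/liter, total drug) was taken by graphical interpolation where CFU equalled the original inoculum.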

In experiment [8] the test system is Staphylococcus aureus. In words: Antimicrobial activity against methicillin-resistant Staphylococcus aureus ATCC 33591 infected in human keratinocytes assessed as bacterial count per mg of cell protein at low extracellular compound concentration after 24 hrs. The format is functional. The method, boiled down:
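Primary human skin keratinocytes were grown in defined keratinocyte serum-free medium, infected with a postphagocytosis inoculum of 1.5 × 10⁶ to 3.0 × 10⁶ CFU/mg cell protein, then exposed 24 h to increasing extracellular antibiotic concentrations. Change in log10 CFU/mg protein from the inoculum was fitted to a Hill equation with slope 1. E0 and Emax were extrapolated to infinitely low and high concentrations, in total drug mg/liter.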

Experiment [9] relates to Staphylococcus aureus. The experiment in a line: Ratio of MIC for hospital-acquired methicillin-resistant Staphylococcus aureus ATCC 33591 by microdilution method at pH 5.5 to MIC for beta-lactamase-negative methicillin-susceptible Staphylococcus aureus ATCC 25923 by microdilution method at pH 5.5. The format is functional. In a few lines:
as §2

Experiment [10] relates to Staphylococcus aureus. The experiment in a line: Antimicrobial activity against hospital-acquired vancomycin-intermediate Staphylococcus aureus NRS126 obtained from bloodstream infection of patient by microdilution method at pH 5.5.
The test system of experiment [11] is Staphylococcus aureus. In words: microbe, parasite or virus in culture. To be noted: ATCC 25923.
For experiment [12], the system named is Staphylococcus aureus. In words: Antimicrobial activity against hospital-acquired methicillin-resistant Staphylococcus aureus N4112910 obtained from nasal swap of patient by microdilution method at pH 5.5.
Experiment [13] relates to Staphylococcus aureus. In words: microbe, parasite or virus in culture. The settings on record: ATCC 11632.

The term EC50 denotes the concentration giving half of the maximal effect. Regarding `CO[C@@]1(NC(=O)Cc2cccs2)C(=O)N2C(C(=O)O)=C(COC(N)=O)CS[C@@H]21` [CEFOXITIN], the 50% effective concentration (EC50) with Staphylococcus aureus [1] came out at 0.55 µg/mL (≈ 1.29 µM). Besides, the “fold change (FC)” value with Staphylococcus aureus [2] amounted to 4; in the experiment with Staphylococcus aureus [6] it was 512. For the same compound, the results for the log10cfu with Staphylococcus aureus [3], in the experiment with Staphylococcus aureus [4] and with Staphylococcus aureus [8] were 3.06, -0.91 and 2.36, respectively. Also, the Activity is recorded as 1.84 mg/L in the experiment with Staphylococcus aureus [5] and above 200 mg/L with Staphylococcus aureus [7].

In the case of `CO/N=C(\C(=O)N[C@@H]1C(=O)N2C(C(=O)O)=C(CSc3nc(=O)c(O)nn3C)CS[C@H]12)c1csc(N)n1` [CEFTRIAXONE], the EC50 in the experiment with Staphylococcus aureus [1] came to 1.83 µg/mL (≈ 3.3 µM). Besides, the results for the “fold change (FC)” value in the experiment on Staphylococcus aureus [2], with Staphylococcus aureus [9] and in the experiment with Staphylococcus aureus [6] were 16, 4 and 512, respectively. The log10cfu in the experiment on Staphylococcus aureus [3] is 2.44; in the experiment with Staphylococcus aureus [4], -0.3; in the experiment with Staphylococcus aureus [8] it was 2.09. Also, the Activity is given as 14.8 mg/L in the experiment with Staphylococcus aureus [5] and above 200 mg/L in the experiment with Staphylococcus aureus [7].

For the compound `CO/N=C(\C(=O)N[C@@H]1C(=O)N2C(C(=O)O)=C(COC(N)=O)CS[C@H]12)c1ccco1` [CEFUROXIME], the EC50 in the experiment on Staphylococcus aureus [1] was determined as 0.27 µg/mL (≈ 0.636 µM). The “fold change (FC)” value came out at 16 with Staphylococcus aureus [2], 4 in the experiment on Staphylococcus aureus [9] and 128 in the experiment with Staphylococcus aureus [6]. For the same compound, the log10cfu in the experiment with Staphylococcus aureus [3] is reported as 3.23; in the experiment on Staphylococcus aureus [4], -0.42; in the experiment with Staphylococcus aureus [8] it was 2.75. Besides, the values for the Activity with Staphylococcus aureus [5] and in the experiment on Staphylococcus aureus [7] were 0.26 mg/L and 200 mg/L, respectively.

For `CC1=C(C(=O)O)N2C(=O)[C@@H](NC(=O)[C@H](N)c3ccccc3)[C@H]2SC1` [CEPHALEXIN ANHYDROUS], the 50% effective concentration (EC50) with Staphylococcus aureus [1] is 0.27 µg/mL (≈ 0.777 µM). Further, the “fold change (FC)” value in the experiment with Staphylococcus aureus [2] stood at 2; in the experiment on Staphylococcus aureus [9], 16; in the experiment on Staphylococcus aureus [6] it was 16. Besides, the log10cfu in the experiment with Staphylococcus aureus [3] turned out to be 3.09; with Staphylococcus aureus [4] it was 0.035; with Staphylococcus aureus [8], 2.42. In addition, the Activity with Staphylococcus aureus [5] came out at 200 mg/L.

Consider `CN[C@H](CC(C)C)C(=O)N[C@H]1C(=O)N[C@@H](CC(N)=O)C(=O)N[C@H]2C(=O)N[C@H]3C(=O)N[C@H](C(=O)N[C@H](C(=O)O)c4cc(O)cc(O)c4-c4cc3ccc4O)[C@H](O)c3ccc(c(Cl)c3)Oc3cc2cc(c3O[C@@H]2O[C@H](CO)[C@@H](O)[C@H](O)[C@H]2O[C@H]2C[C@](C)(N)[C@H](O)[C@H](C)O2)Oc2ccc(cc2Cl)[C@H]1O` [VANCOMYCIN], for which the MIC against Staphylococcus aureus [10], against Staphylococcus aureus [11], with Staphylococcus aureus [12] and against Staphylococcus aureus [13] was 0.25 µg/mL (≈ 0.173 µM) throughout.
